Experimental findings from ChEMBL document CHEMBL3045046, “Synthesis, herbicidal activities, and 3D-QSAR of 2-cyanoacrylates containing aromatic methylamine moieties” (J Agric Food Chem, 2008) are described below.

The structures appear in SMILES notation.

Common to all, as to assay type: functional
The subject of experiment [1] is Brassica napus. Briefly: Herbicidal activity against Brassica napus (oilseed rape) assessed as inhibition of herb growth at 1.5 kg/ha during preemergence treatment protocol. The note with it: pre-emergence, read-out: GI.
The subject of experiment [2] is Digitaria sanguinalis. The experiment can be described thus: Herbicidal activity against hairy Digitaria sanguinalis (hairy crabgrass) assessed as inhibition of herb growth at 1.5 kg/ha during postemergence treatment protocol. The note with it: post-emergence, read-out: GI.
The subject of experiment [3] is Amaranthus retroflexus. Briefly: Herbicidal activity against Amaranthus retroflexus assessed as inhibition of herb growth at 1.5 kg/ha during preemergence treatment protocol. As to conditions: pre-emergence, read-out: GI.
Experiment [4] deals with Digitaria sanguinalis. The experiment can be described thus: Herbicidal activity against hairy Digitaria sanguinalis (hairy crabgrass) assessed as inhibition of herb growth at 1.5 kg/ha during preemergence treatment protocol. As to conditions: pre-emergence, read-out: GI.
Experiment [5] deals with Spinacia oleracea. The experiment can be described thus: Inhibition of photosynthetic electron transport in Spinacia oleracea (spinach)isolated chloroplasts assessed as inhibition of Hill reaction. A digest of the protocol: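 Chloroplasts from fresh spinach leaves, homogenised in ice-cold pH 7.8 buffer (0.4 M sucrose, 10 mM NaCl, 50 mM Tris-HCl), spun 3 min 120g then 5 min 1000g at 4 °C. Reaction buffer 350 mM NaCl, 10 mM Tris-HCl pH 7.8 with DCPIP; 2 min light (360 µmol m^-2 s^-1), DCPIP reduction at 620 nm. Compounds 0.01 mg/L–0.3 mg/mL in […]/water, ≥triplicate; IC50 by log-linear regression.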

In experiment [6] the test system is Medicago sativa. Briefly: Herbicidal activity against Medicago sativa (alfalfa) assessed as inhibition of herb growth at 1.5 kg/ha during preemergence treatment protocol. The note with it: pre-emergence, read-out: GI.
For experiment [7], the system named is Medicago sativa. Briefly: Herbicidal activity against Medicago sativa (alfalfa) assessed as inhibition of herb growth at 1.5 kg/ha during postemergence treatment protocol. The note with it: post-emergence, read-out: GI.
Experiment [8] has as its system Amaranthus retroflexus. The experiment can be described thus: Herbicidal activity against Amaranthus retroflexus assessed as inhibition of herb growth at 1.5 kg/ha during postemergence treatment protocol. The note with it: post-emergence, read-out: GI.
The test system of experiment [9] is Brassica napus. Briefly: Herbicidal activity against Brassica napus (oilseed rape) assessed as inhibition of herb growth at 1.5 kg/ha during postemergence treatment protocol. As to conditions: post-emergence, read-out: GI.
Where [10] appears, read: Spinacia oleracea, read-out: pIC50 (converted).

For `CCOCCOC(=O)/C(C#N)=C(\NCc1cnc(OCC)s1)C(C)C`, the inhibition of growth at 1500 g/ha in [1] stood at 48.7%; in experiment [2] it was 51.2%; in experiment [3], 37.8%; in experiment [4], 0%; in [6] it was 5.4%; in experiment [7] it was 41.4%. Also, the inhibition of growth at 1500 g/ha in [8] and in [9] was 100% throughout. Also, the IC50 in experiment [5] is 0.223 ppm; in [5] (setting [10]), 224 nM.
Consider `CCCOc1ncc(CN/C(SC)=C(/C#N)C(=O)OCCOCC)s1`, for which the inhibition of growth at 1500 g/ha in experiment [1] was 0%; in experiment [2] it was 49.6%; in experiment [3] it was 27%; in experiment [4] it was 0%; in experiment [6] it was 17.6%; in [7], 57.3%. For the same compound, the inhibition of growth at 1500 g/ha in [8] and in experiment [9] was 100% each time. Moreover, the IC50 was 0.05 ppm in experiment [5] and 50.1 nM in [5] (setting [10]).
As for `CCCOc1ncc(CN/C(=C(/C#N)C(=O)OCCOCC)C(C)C)s1`, the inhibition of growth at 1500 g/ha was 9.8% in [1]; 52.8% in [2]; 27% in experiment [3]; 6.9% in experiment [4]; 0% in [6]; 48.7% in [7]. For the same compound, the inhibition of growth at 1500 g/ha in experiment [8] and in experiment [9] was 100% throughout. Further, the IC50 in [5] is 0.08 ppm; in experiment [5] (setting [10]), 79.4 nM.
With `CCOCCOC(=O)/C(C#N)=C(\NCc1cnc(OC(C)C)s1)SC`, the inhibition of growth at 1500 g/ha in [1] came to 26%; in experiment [2], 54.4%; in experiment [3], 40.5%; in [4] it was 14.8%; in experiment [6] it was 4.5%; in experiment [7], 53.6%. The inhibition of growth at 1500 g/ha in experiment [8] and in experiment [9] was 100% each time. Moreover, the figures for the IC50 in experiment [5] and in [5] (setting [10]) were 0.07 ppm and 70.8 nM, respectively.
Consider `CCOCCOC(=O)/C(C#N)=C(\NCc1cnc(OC(C)C)s1)C(C)C`, for which the inhibition of growth at 1500 g/ha in [1] came to 51.4%; in experiment [2] it was 60.8%; in [3] it was 100%; in experiment [4], 6.9%; in experiment [6], 1.7%; in experiment [7], 43.4%. Moreover, the inhibition of growth at 1500 g/ha in experiment [8] and in experiment [9] was 100% throughout. Also, the IC50 in experiment [5] is 0.076 ppm; in [5] (setting [10]), 75.9 nM.
`CCOCCOC(=O)/C(C#N)=C(\NCc1cnc(OCC(F)(F)F)s1)SC`: the inhibition of growth at 1500 g/ha in [1] worked out at 65.4%; in [2] it was 47.2%; in [3], 43.2%; in experiment [4] it was 8.9%; in experiment [6], 1.7%; in [7], 60.9%. Moreover, the inhibition of growth at 1500 g/ha came to 98.7% in [8] and 100% in experiment [9]. The IC50 in [5] is 0.055 ppm; in experiment [5] (setting [10]) it was 55 nM.
`CCOCCOC(=O)/C(C#N)=C(\NCc1cnc(OCC(F)(F)F)s1)C(C)C`: the inhibition of growth at 1500 g/ha turned out to be 71.9% in experiment [1]; 95.2% in experiment [2]; 51% in experiment [3]; 34.6% in experiment [4]; 0% in experiment [6]; 53.3% in experiment [7]. For the same compound, the inhibition of growth at 1500 g/ha in [8] and in experiment [9] was 100% throughout. The IC50 in [5] is 0.074 ppm; in [5] (setting [10]), 74.1 nM.
As to `CCOCCOC(=O)/C(C#N)=C(\NCc1ccc(N(C)C)nc1)C(C)C`, the inhibition of growth at 1500 g/ha turned out to be 29.3% in [1]; 88% in [2]; 75.7% in experiment [3]; 52.5% in [4]; 27.9% in [6]; 58.3% in [7]. In addition, the inhibition of growth at 1500 g/ha in experiment [8] and in experiment [9] was 100% in each case. In addition, the IC50 in [5] is 0.086 ppm; in [5] (setting [10]), 85.1 nM.
Take `CCOCCOC(=O)/C(C#N)=C(\NCc1ccc(OCC(F)(F)F)nc1)SC`: the inhibition of growth at 1500 g/ha in [1] amounted to 10%; in experiment [2] it was 100%; in experiment [3], 0%; in experiment [4], 0%; in experiment [6] it was 0%; in [7], 54.2%. In addition, the inhibition of growth at 1500 g/ha in experiment [8] and in experiment [9] was 100% each time. Also, the IC50 in experiment [5] is 0.048 ppm; in experiment [5] (setting [10]), 47.9 nM.
Turning to `CCOCCOC(=O)/C(C#N)=C(\NCc1cnc(Cl)s1)C(C)C`, the inhibition of growth at 1500 g/ha is 70.3% in experiment [1]; 45.6% in [2]; 67.6% in [3]; 28.7% in [4]; 15.7% in [6]; 37.1% in experiment [7]. Also, the inhibition of growth at 1500 g/ha in [8] and in [9] was 100% in each case. In addition, the IC50 in experiment [5] was 0.161 ppm; in experiment [5] (setting [10]), 162 nM.
Regarding `CCOCCOC(=O)/C(C#N)=C(\NCc1cnc(Br)s1)SC`, the inhibition of growth at 1500 g/ha in experiment [1] was determined as 28.7%; in experiment [2], 36%; in [3] it was 29.7%; in [4] it was 8.9%; in [6], 8.2%; in [7], 26.8%. Further, the figures for the inhibition of growth at 1500 g/ha in experiment [8] and in [9] were 88% and 100%, respectively. For the same compound, the results for the IC50 in experiment [5] and in experiment [5] (setting [10]) were 0.102 ppm and 102 nM, respectively.
Take `CCOCCOC(=O)/C(C#N)=C(\NCc1cnc(Br)s1)C(C)C`: the inhibition of growth at 1500 g/ha in experiment [1] came to 82.2%; in [2], 48%; in experiment [3] it was 18.9%; in experiment [4], 3%; in experiment [6], 1.7%; in experiment [7], 30.8%. Also, the inhibition of growth at 1500 g/ha in experiment [8] and in experiment [9] was 100% in each case. The IC50 in [5] was 0.107 ppm; in [5] (setting [10]) it was 107 nM.
Take `CCOCCOC(=O)/C(C#N)=C(\NCc1cnc(OCC)s1)SC`: the inhibition of growth at 1500 g/ha in [1] came to 23.3%; in experiment [2] it was 51.2%; in experiment [3], 43.2%; in [4], 44.6%; in experiment [6], 14.8%; in experiment [7], 62.6%. Moreover, the inhibition of growth at 1500 g/ha in experiment [8] and in [9] was 100% in each case. In addition, the IC50 in experiment [5] is 0.115 ppm; in experiment [5] (setting [10]), 115 nM.
